# In ChEMBL document CHEMBL1139985, “Discovery of (S)-2-((S)-2-(3,5-difluorophenyl)-2-hydroxyacetamido)-N-((S,Z)-3-methyl-4-oxo-4,5-dihydro-3H-benzo[d][1,2]diazepin-5-yl)propanamide (BMS-433796): a gamma-secretase inhibitor with Abeta lowering activity in a transgenic mouse model of Alzheimer's disease” (Bioorg Med Chem Lett, 2007):
# Active and inactive are the calls of the source. No cut-off for these calls is given here.
# How the values were obtained:
# Gamma-secretase = assay: Inhibition of gamma secretase assessed as reduction of amyloid beta level in H4 cells; assay type: cell-based, Homo sapiens
# Procedure, shortened: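 H4 cells; Aβ40 lowering measured in a cell-based assay; IC50 values are means of two experiments, 16 data points each, intra-assay variance <10%.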
# Mus musculus [1] = assay: Inhibition of beta amyloid peptide in Tg2576 mouse brain at 30 umol/kg, po after 3 hrs; assay type: functional
# Procedure, shortened: (§1)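 Tg2576 mice, single oral dose of 30 µmol/kg; brain and plasma sampled 3 h after dosing for Aβ (% inhibition) and compound levels; n = 7-10; means ± SEM.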
# [2] = Drug level in Tg2576 mouse brain at 30 umol/kg, po after 3 hrs; assay type: ADME, organism-based; conditions: read-out: Drug uptake; procedure, shortened: as §1
# Mus musculus [3] = assay: Inhibition of beta amyloid peptide in Tg2576 mouse plasma at 30 umol/kg, po after 3 hrs; assay type: functional; procedure, shortened: as §1
# [4] = Drug level in Tg2576 mouse plasma at 30 umol/kg, po after 3 hrs; assay type: ADME, organism-based; conditions: read-out: Drug uptake; procedure, shortened: as §1
# Mus musculus [5] = assay: Inhibition of beta amyloid peptide in po dosed Tg2576 mouse plasma after 3 hrs; assay type: functional
# Procedure, shortened: (§2)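 Tg2576 mice dosed orally; brain and plasma Aβ measured 3 h after dosing; ED50 derived from dose-dependent Aβ reduction.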
# Mus musculus [6] = assay: Inhibition of beta amyloid peptide in po dosed Tg2576 mouse brain after 3 hrs; assay type: functional, organism-based; procedure, shortened: as §2
# Mus musculus [7] = assay: Inhibition of beta amyloid peptide in Tg2576 mouse brain at 4 umol/kg, po qd after 1 day; assay type: functional; design: scale not given: the % may be the effect or the level left
# Procedure, shortened: (§3)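 Tg2576 mice dosed orally at 4 or 30 µmol/kg, once daily for 1 or 14 days or twice daily (30 µmol/kg); brain Aβ inhibition measured.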
# Mus musculus [8] = assay: Inhibition of beta amyloid peptide in Tg2576 mouse brain at 4 umol/kg, po qd after 14 days; assay type: functional; design: scale not given: the % may be the effect or the level left; procedure, shortened: as §3
# Mus musculus [9] = assay: Inhibition of beta amyloid peptide in Tg2576 mouse brain at 30 umol/kg, po qd after 1 day; assay type: functional; design: scale not given: the % may be the effect or the level left; procedure, shortened: as §3
# Mus musculus [10] = assay: Inhibition of beta amyloid peptide in Tg2576 mouse brain at 30 umol/kg, po, qd after 14 days; assay type: functional; design: scale not given: the % may be the effect or the level left; procedure, shortened: as §3
# Mus musculus [11] = assay: Inhibition of beta amyloid peptide in Tg2576 mouse brain at 30 umol/kg, po bid after 14 days; assay type: functional; design: scale not given: the % may be the effect or the level left; procedure, shortened: as §3
# Mus musculus [12] = species on record: Mus musculus; assay: Reduction of beta amyloid peptide in Tg2576 mouse brain after 12 hrs; assay type: functional, organism-based
# Mus musculus [13] = species on record: Mus musculus; assay: Reduction of beta amyloid peptide in Tg2576 mouse plasma after 12 hrs; assay type: functional, organism-based
# Mus musculus [14] = species on record: Mus musculus; assay: Increase in beta amyloid peptide in Tg2576 mouse plasma after 24 hrs; assay type: functional
# [15] = Clearance in Sprague-Dawley rat at 2.3 umol/kg, iv; assay type: ADME, organism-based; conditions: in vivo
# [16] = Terminal half life in Sprague-Dawley rat at 2.3 umol/kg, iv; assay type: ADME, organism-based; conditions: in vivo
# [17] = Oral bioavailability in Sprague-Dawley rat at 35 umol/kg; assay type: ADME, organism-based; conditions: in vivo
# Procedure, shortened: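 Rats dosed orally with a PEG-400 suspension at 35 µmol/kg; bioavailability from plasma exposure.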
# [18] = Inhibition of human Cytochrome P450; assay type: ADME
# Procedure, shortened: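 Inhibition of human CYPs measured in vitro as IC50.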
# Homo sapiens = species on record: Homo sapiens; assay: Ratio of IC50 for Notch processing to IC50 for amyloid beta processing
# Mus musculus [19] = assay: Toxicity in Tg2576 mouse at 30 umol/kg, po bid after 10 days; assay type: organism-based; conditions: in vivo, 240 h
# Procedure, shortened: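 Tg2576 mice dosed orally at 30 µmol/kg twice daily; clinical signs, body weight and mortality monitored; intestinal histopathology assessed.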
smiles,measurement,setting,value
C[C@H](NC(=O)Cc1cc(F)cc(F)c1)C(=O)NC1C(=O)N(C)NCc2ccccc21 (some centres undefined),IC50,Gamma-secretase,9 nM
same,inhibition in vivo at 30 µmol/kg,Mus musculus [1],51%
same,concentration at 3 h,[2],6 nM
same,inhibition in vivo at 30 µmol/kg,Mus musculus [3],80%
same,concentration at 3 h,[4],205 nM
same,ED50,Mus musculus [5],5 µmol/kg
CC(C)C[C@H](NC(=O)Cc1ccccc1F)C(=O)NC1C(=O)N(C)N=Cc2ccccc21 (some centres undefined),IC50,Gamma-secretase,22 nM
C[C@H](NC(=O)[C@H](O)c1cc(F)cc(F)c1)C(=O)N[C@@H]1C(=O)N(C)N=Cc2ccccc21,IC50,Gamma-secretase,10 nM
same,inhibition in vivo at 30 µmol/kg,Mus musculus [1],91%
same,concentration at 3 h,[2],202 nM
same,inhibition in vivo at 30 µmol/kg,Mus musculus [3],86%
same,concentration at 3 h,[4],2750 nM
same,Activity,Mus musculus [6],Active
CC(C)C[C@H](NC(=O)Cc1ccc(F)cc1)C(=O)NC1C(=O)N(C)N=Cc2ccccc21 (some centres undefined),IC50,Gamma-secretase,14 nM
CC(C)C[C@H](NC(=O)CC1CCCCC1)C(=O)NC1C(=O)N(C)N=Cc2ccccc21 (some centres undefined),IC50,Gamma-secretase,14 nM
CC(C)C[C@H](NC(=O)Cc1cccs1)C(=O)NC1C(=O)N(C)N=Cc2ccccc21 (some centres undefined),IC50,Gamma-secretase,1.9 nM
C[C@H](NC(=O)Cc1ccc2ccccc2c1)C(=O)NC1C(=O)N(C)N=Cc2ccccc21 (some centres undefined),IC50,Gamma-secretase,269 nM
C[C@H](NC(=O)Cc1cccnc1)C(=O)NC1C(=O)N(C)N=Cc2ccccc21 (some centres undefined),IC50,Gamma-secretase,162 nM
C[C@H](NC(=O)[C@H](O)c1cc(F)cc(F)c1)C(=O)N[C@H]1C(=O)N(C)N=Cc2ccccc21,IC50,Gamma-secretase,750 nM
CC(C)C[C@H](NC(=O)[C@@H](O)c1ccccc1)C(=O)NC1C(=O)N(C)N=Cc2ccccc21 (some centres undefined),IC50,Gamma-secretase,0.4 nM
CC(C)N1N=Cc2ccccc2C(NC(=O)[C@H](C)NC(=O)Cc2cc(F)cc(F)c2)C1=O (some centres undefined),IC50,Gamma-secretase,4 nM
C[C@H](NC(=O)[C@@H](O)c1cc(F)cc(F)c1)C(=O)N[C@@H]1C(=O)N(C)N=Cc2ccccc21,IC50,Gamma-secretase,0.3 nM
same,inhibition in vivo at 30 µmol/kg,Mus musculus [1],90%
same,concentration at 3 h,[2],133 nM
same,inhibition in vivo at 30 µmol/kg,Mus musculus [3],88%
same,concentration at 3 h,[4],1960 nM
same,Activity,Mus musculus [6],Active
same,Activity,Mus musculus [7],25%
same,Activity,Mus musculus [8],38%
same,Activity,Mus musculus [9],83%
same,Activity,Mus musculus [10],89%
same,Activity,Mus musculus [11],98%
same,Activity,Mus musculus [12],Active
same,Activity,Mus musculus [13],Active
same,Activity,Mus musculus [14],60%
same,clearance,[15],5.2 mL/min/kg
same,half-life,[16],4.6 h
same,bioavailability,[17],31%
same,IC50,[18],> 100000 nM
same,Ratio IC50,Homo sapiens,0.5
same,Activity,Mus musculus [19],Toxic
CC1=NN(C)C(=O)C(NC(=O)[C@H](C)NC(=O)Cc2ccoc2)c2ccccc21 (some centres undefined),IC50,Gamma-secretase,2 nM
C[C@H](NC(=O)Cc1ccco1)C(=O)NC1C(=O)N(C)N=Cc2ccccc21 (some centres undefined),IC50,Gamma-secretase,24 nM
C[C@H](NC(=O)Cc1ccsc1)C(=O)NC1C(=O)N(C)N=Cc2ccccc21 (some centres undefined),IC50,Gamma-secretase,1 nM
C[C@H](NC(=O)CC1CCCCC1)C(=O)NC1C(=O)N(C)N=Cc2ccccc21 (some centres undefined),IC50,Gamma-secretase,43 nM
C[C@H](NC(=O)[C@@H](O)c1cc(F)cc(F)c1)C(=O)N[C@H]1C(=O)N(C)N=Cc2ccccc21,IC50,Gamma-secretase,30 nM
same,inhibition in vivo at 30 µmol/kg,Mus musculus [1],29%
same,concentration at 3 h,[2],72 nM
same,concentration at 3 h,[4],546 nM
C[C@H](NC(=O)Cc1cc(F)cc(F)c1)C(=O)NC1C(=O)N(C)N=Cc2ccccc21 (some centres undefined),IC50,Gamma-secretase,6 nM
same,inhibition in vivo at 30 µmol/kg,Mus musculus [1],54%
same,concentration at 3 h,[2],12 nM
same,inhibition in vivo at 30 µmol/kg,Mus musculus [3],75%
same,concentration at 3 h,[4],199 nM
C[C@H](NC(=O)Cc1cccc(Cl)c1)C(=O)NC1C(=O)N(C)N=Cc2ccccc21 (some centres undefined),IC50,Gamma-secretase,10 nM
CC(C)C[C@H](NC(=O)Cc1ccsc1)C(=O)NC1C(=O)N(C)N=Cc2ccccc21 (some centres undefined),IC50,Gamma-secretase,0.7 nM
CC(C)C[C@H](NC(=O)Cc1cccc(F)c1)C(=O)NC1C(=O)N(C)N=Cc2ccccc21 (some centres undefined),IC50,Gamma-secretase,2 nM
C[C@H](NC(=O)Cc1cccs1)C(=O)NC1C(=O)N(C)N=Cc2ccccc21 (some centres undefined),IC50,Gamma-secretase,3 nM
C[C@H](NC(=O)Cc1cccc(F)c1)C(=O)NC1C(=O)N(C)N=Cc2ccccc21 (some centres undefined),IC50,Gamma-secretase,8 nM
C[C@H](NC(=O)Cc1ccc(F)cc1)C(=O)NC1C(=O)N(C)N=Cc2ccccc21 (some centres undefined),IC50,Gamma-secretase,59 nM
CC(C)C[C@H](NC(=O)Cc1cc(F)cc(F)c1)C(=O)NC1C(=O)N(C)N=Cc2ccccc21 (some centres undefined),IC50,Gamma-secretase,0.5 nM
C[C@H](NC(=O)C(=O)c1cc(F)cc(F)c1)C(=O)NC1C(=O)N(C)N=Cc2ccccc21 (some centres undefined),IC50,Gamma-secretase,1 nM
same,inhibition in vivo at 30 µmol/kg,Mus musculus [1],92%
same,concentration at 3 h,[2],280 nM
same,inhibition in vivo at 30 µmol/kg,Mus musculus [3],98%
same,concentration at 3 h,[4],2090 nM
CC1=NN(C)C(=O)C(NC(=O)[C@H](C)NC(=O)Cc2cc(F)cc(F)c2)c2ccccc21 (some centres undefined),IC50,Gamma-secretase,1.3 nM
C[C@H](NC(=O)[C@@H](O)c1cc(F)cc(F)c1)C(=O)NC1C(=O)N(C)N=Cc2ccccc21 (some centres undefined),IC50,Gamma-secretase,0.2 nM
CC(C)C[C@H](NC(=O)[C@H](O)c1ccccc1)C(=O)NC1C(=O)N(C)N=Cc2ccccc21 (some centres undefined),IC50,Gamma-secretase,56 nM
